Laboratory results taken from ChEMBL document CHEMBL4251567 (Eur J Med Chem, 2018).

Experiments:
Histone deacetylase = experiment: Inhibition of HDAC in human HeLa-S3 cell lysates preincubated for 15 mins followed by HDAC-Glo substrate addition measured after 35 mins by fluorimetric method; assay type: protein assay
[1] = molecular target: T1, Histone deacetylase (Homo sapiens) (UniProt Q13547+O15379+Q9UBN7+Q92769+Q9UQL6+Q8WUI4+Q9BY41+Q96DB2+P56524+Q9UKV0+Q969S8); experiment: Inhibition of HDAC in human HeLa-S3 cell lysates assessed as residual activity at 2 x 10^-4 M preincubated for 15 mins followed by HDAC-Glo substrate addition measured after 35 mins by fluorimetric method relative to control; assay type: protein assay
Procedure, shortened: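 Lysate (1 μg total protein) in HDAC-Glo buffer was preincubated with inhibitor in DMSO for 15 min at room temperature. HDAC-Glo substrate/developer reagent was added and luminescence read after 35 min. Concentrations are final. Signal corrected for a no-lysate blank; % of DMSO control.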

[2] = molecular target: T1, Histone deacetylase (Homo sapiens); experiment: Inhibition of HDAC in human HeLa-S3 cell lysates assessed as residual activity at 1 x 10^-4 M preincubated for 15 mins followed by HDAC-Glo substrate addition measured after 35 mins by […] relative to control; assay type: protein assay
[3] = molecular target: T1, Histone deacetylase (Homo sapiens); experiment: Inhibition of HDAC in human HeLa-S3 cell lysates assessed as residual activity at 2.5 x 10^-5 M preincubated for 15 mins followed by HDAC-Glo substrate addition measured after 35 mins by […] relative to control; assay type: protein assay
[4] = molecular target: T1, Histone deacetylase (Homo sapiens); experiment: Inhibition of HDAC in human HeLa-S3 cell lysates assessed as residual activity at 1.25 x 10^-5 M preincubated for 15 mins followed by HDAC-Glo substrate addition measured after 35 mins by […] relative to control; assay type: protein assay
[5] = molecular target: T2, Histone deacetylase 8 (Homo sapiens) (UniProt Q9BY41); experiment: Inhibition of human recombinant full-length C-terminal His-tagged HDAC8 expressed in baculovirus infected Sf9 insect cell assessed as remaining activity at 4 x 10^-7 M preincubated for 15 mins followed by HDAC-Glo substrate addition measured after 30 mins by fluorimetric method rel;ative to control
T2 sequence (whole entry): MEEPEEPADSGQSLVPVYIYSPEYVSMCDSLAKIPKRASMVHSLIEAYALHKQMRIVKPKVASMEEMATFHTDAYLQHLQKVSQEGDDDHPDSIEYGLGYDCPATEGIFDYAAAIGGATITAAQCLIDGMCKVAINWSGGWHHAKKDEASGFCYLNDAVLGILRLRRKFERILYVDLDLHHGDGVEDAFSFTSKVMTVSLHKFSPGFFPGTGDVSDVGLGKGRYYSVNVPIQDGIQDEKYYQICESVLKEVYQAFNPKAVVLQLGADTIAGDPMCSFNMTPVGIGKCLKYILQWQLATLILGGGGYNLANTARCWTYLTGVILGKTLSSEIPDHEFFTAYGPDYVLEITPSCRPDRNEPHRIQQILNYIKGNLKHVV
Procedure, shortened: (§1)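 Recombinant HDAC8 (75 ng) preincubated 15 min at RT with inhibitor in DMSO in HDAC-Glo buffer. HDAC-Glo reagent added and luminescence read 30 min later. Background taken from a reaction without enzyme; activity as % of DMSO control.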

[6] = molecular target: T2, Histone deacetylase 8 (Homo sapiens); experiment: Inhibition of human recombinant full-length C-terminal His-tagged HDAC8 expressed in baculovirus infected Sf9 insect cell assessed as remaining activity at 8 x 10^-7 M preincubated for 15 mins followed by HDAC-Glo substrate addition measured after 30 mins by fluorimetric method rel;ative to control; procedure, shortened: as §1
[7] = molecular target: Histone deacetylase 1 (Homo sapiens) (UniProt Q13547); experiment: Inhibition of HDAC1 in human HeLa-S3 cell lysates assessed as remaining activity at 4.8 x 10^-5 M preincubated for 15 mins followed by HDAC-Glo substrate addition measured after 30 to 40 mins by […] relative to control
Sequence of Histone deacetylase 1 (Homo sapiens) (Q13547 whole entry): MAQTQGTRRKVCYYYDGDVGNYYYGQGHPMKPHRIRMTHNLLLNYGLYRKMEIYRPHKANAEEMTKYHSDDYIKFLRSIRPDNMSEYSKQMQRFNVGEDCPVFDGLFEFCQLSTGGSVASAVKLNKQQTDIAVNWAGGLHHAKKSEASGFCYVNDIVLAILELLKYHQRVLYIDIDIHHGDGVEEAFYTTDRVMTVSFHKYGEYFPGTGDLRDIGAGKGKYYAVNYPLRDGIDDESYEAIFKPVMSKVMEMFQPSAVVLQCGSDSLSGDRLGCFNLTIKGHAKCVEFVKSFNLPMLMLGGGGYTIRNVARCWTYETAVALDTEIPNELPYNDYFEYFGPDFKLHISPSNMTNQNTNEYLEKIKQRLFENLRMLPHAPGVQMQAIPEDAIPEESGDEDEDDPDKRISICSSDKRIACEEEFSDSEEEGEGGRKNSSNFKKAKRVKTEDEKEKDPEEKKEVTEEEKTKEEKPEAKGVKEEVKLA
Procedure, shortened: (§2)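 HDAC1 was captured from HeLa-S3 lysate (100 μg/mL) onto wells precoated with anti-HDAC1 antibody (10 μg/mL, carbonate buffer pH 9.4) and milk-blocked, 1 h at 4 °C, then washed. Inhibitor in DMSO was added in HDAC-Glo buffer for 15 min at room temperature. HDAC-Glo reagent was added and luminescence read after 30-40 min. Concentrations are final. No-antibody background subtracted; % of DMSO control.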

[8] = molecular target: Histone deacetylase 1 (Homo sapiens) (UniProt Q13547); experiment: Inhibition of HDAC1 in human HeLa-S3 cell lysates assessed as remaining activity at 2.4 x 10^-5 M preincubated for 15 mins followed by HDAC-Glo substrate addition measured after 30 to 40 mins by […] relative to control; procedure, shortened: as §2
[9] = molecular target: Histone deacetylase 1 (Homo sapiens) (UniProt Q13547); experiment: Inhibition of HDAC1 in human HeLa-S3 cell lysates assessed as remaining activity at 1.2 x 10^-5 M preincubated for 15 mins followed by HDAC-Glo substrate addition measured after 30 to 40 mins by […] relative to control; procedure, shortened: as §2
[10] = molecular target: Histone deacetylase 1 (Homo sapiens) (UniProt Q13547); experiment: Inhibition of HDAC1 in human HeLa-S3 cell lysates assessed as remaining activity at 6 x 10^-6 M preincubated for 15 mins followed by HDAC-Glo substrate addition measured after 30 to 40 mins by […] relative to control; procedure, shortened: as §2
[11] = molecular target: Histone deacetylase 1 (Homo sapiens) (UniProt Q13547); experiment: Inhibition of HDAC1 in human HeLa-S3 cell lysates assessed as remaining activity at 3 x 10^-6 M preincubated for 15 mins followed by HDAC-Glo substrate addition […] relative to control
[12] = molecular target: Histone deacetylase 2 (Homo sapiens) (UniProt Q92769); experiment: Inhibition of HDAC2 in human HeLa-S3 cell lysates assessed as remaining activity at 4.8 x 10^-5 M preincubated for 15 mins followed by HDAC-Glo substrate addition measured after 30 to 40 mins by […] relative to control
Sequence of Histone deacetylase 2 (Homo sapiens) (Q92769 whole entry, canonical isoform): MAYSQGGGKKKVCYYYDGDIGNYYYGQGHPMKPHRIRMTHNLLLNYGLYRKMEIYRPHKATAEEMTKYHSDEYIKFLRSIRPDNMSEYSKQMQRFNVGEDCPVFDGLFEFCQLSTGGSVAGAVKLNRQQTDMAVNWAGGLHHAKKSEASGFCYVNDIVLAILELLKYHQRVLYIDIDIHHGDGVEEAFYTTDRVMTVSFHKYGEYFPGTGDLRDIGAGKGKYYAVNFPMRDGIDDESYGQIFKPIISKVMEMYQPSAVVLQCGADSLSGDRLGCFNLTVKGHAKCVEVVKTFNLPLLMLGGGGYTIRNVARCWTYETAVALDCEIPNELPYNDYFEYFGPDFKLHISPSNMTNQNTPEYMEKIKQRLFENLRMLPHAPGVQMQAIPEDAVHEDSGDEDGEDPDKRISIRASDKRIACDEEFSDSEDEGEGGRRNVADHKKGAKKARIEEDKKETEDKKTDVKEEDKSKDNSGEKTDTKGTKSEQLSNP
Procedure, shortened: (§3)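 Same antibody-capture format as the other class I isoforms. HeLa-S3 lysate added at 100 μg/mL for HDAC1 and HDAC2, 1 h at 4 °C, then washed. Inhibitor in DMSO preincubated 15 min at RT; HDAC-Glo reagent added and luminescence read after 30-40 min. Concentrations are final. Signal corrected against a well without antibody; activity expressed as % of DMSO control.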

[13] = molecular target: Histone deacetylase 2 (Homo sapiens) (UniProt Q92769); experiment: Inhibition of HDAC2 in human HeLa-S3 cell lysates assessed as remaining activity at 2.4 x 10^-5 M preincubated for 15 mins followed by HDAC-Glo substrate addition measured after 30 to 40 mins by fluorimetric method relative to control; procedure, shortened: as §3
[14] = molecular target: Histone deacetylase 2 (Homo sapiens) (UniProt Q92769); experiment: Inhibition of HDAC2 in human HeLa-S3 cell lysates assessed as remaining activity at 1.2 x 10^-5 M preincubated for 15 mins followed by HDAC-Glo substrate addition measured after 30 to 40 mins by […] relative to control; procedure, shortened: as §3
[15] = molecular target: Histone deacetylase 2 (Homo sapiens) (UniProt Q92769); experiment: Inhibition of HDAC2 in human HeLa-S3 cell lysates assessed as remaining activity at 6 x 10^-6 M preincubated for 15 mins followed by HDAC-Glo substrate addition measured after 30 to 40 mins by […] relative to control; procedure, shortened: as §3
[16] = molecular target: Histone deacetylase 2 (Homo sapiens) (UniProt Q92769); experiment: Inhibition of HDAC2 in human HeLa-S3 cell lysates assessed as remaining activity at 3 x 10^-6 M preincubated for 15 mins followed by HDAC-Glo substrate addition measured after 30 to 40 mins by fluorimetric method relative to control; procedure, shortened: as §3
[17] = molecular target: Histone deacetylase 3 (Homo sapiens) (UniProt O15379); experiment: Inhibition of HDAC3 in human HeLa-S3 cell lysates assessed as remaining activity at 4.8 x 10^-5 M preincubated for 15 mins followed by HDAC-Glo substrate addition measured after 30 to 40 mins by […] relative to control
Sequence of Histone deacetylase 3 (Homo sapiens) (O15379 whole entry): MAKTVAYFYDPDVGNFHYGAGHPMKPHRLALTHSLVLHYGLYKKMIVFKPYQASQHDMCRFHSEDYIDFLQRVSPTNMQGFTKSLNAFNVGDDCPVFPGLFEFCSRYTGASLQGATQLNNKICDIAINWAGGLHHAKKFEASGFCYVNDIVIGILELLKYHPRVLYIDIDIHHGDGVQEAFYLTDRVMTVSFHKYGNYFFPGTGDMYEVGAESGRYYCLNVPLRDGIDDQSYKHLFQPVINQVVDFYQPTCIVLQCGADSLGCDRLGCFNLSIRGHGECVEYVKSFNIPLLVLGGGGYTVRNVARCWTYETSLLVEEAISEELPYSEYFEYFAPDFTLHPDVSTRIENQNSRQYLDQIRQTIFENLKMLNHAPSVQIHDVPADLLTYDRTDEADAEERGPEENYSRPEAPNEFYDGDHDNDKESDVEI
Procedure, shortened: (§4)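 Antibody-capture (ELISA-type) assay: HDAC antibody coated in carbonate/bicarbonate buffer pH 9.4, wells blocked with 5% milk in TBST. HeLa-S3 lysate added at 1 mg/mL for HDAC3, 1 h at 4 °C, then washed. Inhibitor in DMSO preincubated 15 min at RT in HDAC-Glo buffer. HDAC-Glo reagent added, luminescence read after 30-40 min. Concentrations are final. Background = no-antibody well; activity given as % of DMSO control.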

[18] = molecular target: Histone deacetylase 3 (Homo sapiens) (UniProt O15379); experiment: Inhibition of HDAC3 in human HeLa-S3 cell lysates assessed as remaining activity at 2.4 x 10^-5 M preincubated for 15 mins followed by HDAC-Glo substrate addition measured after 30 to 40 mins by […] relative to control; procedure, shortened: as §4
[19] = molecular target: Histone deacetylase 3 (Homo sapiens) (UniProt O15379); experiment: Inhibition of HDAC3 in human HeLa-S3 cell lysates assessed as remaining activity at 1.2 x 10^-5 M preincubated for 15 mins followed by HDAC-Glo substrate addition measured after 30 to 40 mins by […] relative to control; procedure, shortened: as §4
[20] = molecular target: Histone deacetylase 3 (Homo sapiens) (UniProt O15379); experiment: Inhibition of HDAC3 in human HeLa-S3 cell lysates assessed as remaining activity at 6 x 10^-6 M preincubated for 15 mins followed by HDAC-Glo substrate addition measured after 30 to 40 mins by […] relative to control; procedure, shortened: as §4
[21] = molecular target: Histone deacetylase 3 (Homo sapiens) (UniProt O15379); experiment: Inhibition of HDAC3 in human HeLa-S3 cell lysates assessed as remaining activity at 3 x 10^-6 M preincubated for 15 mins followed by HDAC-Glo substrate addition measured after 30 to 40 mins by fluorimetric method relative to control; procedure, shortened: as §4

IC50 (Histone deacetylase): 65 µM | Activity [1]: 15% | Activity [2]: 32% | Activity [3]: 88% | Activity [4]: 104% | Activity [5]: 48% | Activity [6]: 29% | Activity [7]: 19% | Activity [8]: 34% | Activity [9]: 53% | Activity [10]: 63% | Activity [11]: 74% | Activity [12]: 22% | Activity [13]: 33% | Activity [14]: 53% | Activity [15]: 68% | Activity [16]: 72% | Activity [17]: 30% | Activity [18]: 53% | Activity [19]: 64% | Activity [20]: 74% | Activity [21]: 88%
SMILES: O=C(CCC(CCCC(=O)Nc1ccccc1)c1ccccc1)NO (configuration not stated)
